High-throughput results as filed in PubChem BioAssay.
VIM-2 inhibitor: inhibitors of Pseudomonas aeruginosa VIM-2 metallo-beta-lactamase | purified VIM-2, nitrocefin hydrolysis, epi-absorbance fluorescence | inhibition, % at 5.6 µM | 290,000 compounds, 0.89% hits;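 active = inhibition above the mean of all tested compounds plus 3 SD, cutoff set per screening run, cut at about 7.5% in these data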;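 also: red hydrolysis product quenches plate fluorescence so inhibitors raise well fluorescence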
PAFAH2 FP inh: PAFAH2 (human) inhibition; Q99487; recombinant PAFAH2, FP-rhodamine activity probe, fluorescence polarization; inhibition, % at 3.39 µM; 340,000 compounds, 0.99% hits; AID 492956;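 active = inhibition above the mean over all tested compounds plus 3 SD, cut at about 30% in these data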;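 also: inhibitors block probe labeling of enzyme so polarization drops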
PAFAH1B2 inh: PAFAH1B2 (human) inhibition | inhibition, % at 3.39 µM | 340,000 compounds, 1.2% hits | P68402 | recombinant PAFAH1B2, FP-rhodamine activity probe, fluorescence polarization | AID 492953;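 active = inhibition above the mean of all tested compounds plus 3 SD, cut at about 24% in these data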
IMP-1 inhibitor: blocks Pseudomonas aeruginosa IMP-1 metallo-beta-lactamase; 290,000 compounds, 0.45% hits; purified IMP-1, nitrocefin hydrolysis, epi-absorbance fluorescence; inhibition, % at 5.6 µM;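 active = inhibition above the mean plus 3 SD of all compounds in the same screening run, cut at about 4.5% in these data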
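System: Purified IMP-1 | Read-out basis: Percent enzyme inhibition | Controls: IMP-1 with DMSO as 0%, enzyme-free DMSO as 100% | Replicates: One well per compound | Doses: 5.6 µM nominal single concentration | Detection: Epi-absorbance fluorescence, 480 nm excitation, 530 nm emission | Incubation: 25 °C, 15 min preincubation, 25 min reaction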
PAFAH1B3 inh: inhibitors of human PAFAH1B3; Q15102; recombinant PAFAH1B3, FP-rhodamine probe, fluorescence polarization; inhibition, % at 3.39 µM; 340,000 compounds, 0.28% hits;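 active = inhibition above the screen-wide average of all tested compounds plus 3 SD, cut at about 25% in these data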
Target sequence (Q15102 whole entry, looked up): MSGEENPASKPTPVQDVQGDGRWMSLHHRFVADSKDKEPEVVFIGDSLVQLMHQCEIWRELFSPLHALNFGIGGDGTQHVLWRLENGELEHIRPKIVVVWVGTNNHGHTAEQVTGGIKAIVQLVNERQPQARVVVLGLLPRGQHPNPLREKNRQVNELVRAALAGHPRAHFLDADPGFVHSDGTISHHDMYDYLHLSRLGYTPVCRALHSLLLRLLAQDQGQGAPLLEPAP
pPAFAH inh: pPAFAH (human) enzyme inhibition; recombinant pPAFAH, FP-rhodamine probe fluorescence polarization; inhibition, % at 3.39 µM; 330,000 compounds, 1.5% hits; AID 463082;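 active = inhibition above the mean inhibition across the screen plus 3 SD, cut at about 25% in these data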;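 also: inhibitors block binding of the rhodamine activity-based probe so polarization drops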
Target sequence (Q13093 whole entry, looked up): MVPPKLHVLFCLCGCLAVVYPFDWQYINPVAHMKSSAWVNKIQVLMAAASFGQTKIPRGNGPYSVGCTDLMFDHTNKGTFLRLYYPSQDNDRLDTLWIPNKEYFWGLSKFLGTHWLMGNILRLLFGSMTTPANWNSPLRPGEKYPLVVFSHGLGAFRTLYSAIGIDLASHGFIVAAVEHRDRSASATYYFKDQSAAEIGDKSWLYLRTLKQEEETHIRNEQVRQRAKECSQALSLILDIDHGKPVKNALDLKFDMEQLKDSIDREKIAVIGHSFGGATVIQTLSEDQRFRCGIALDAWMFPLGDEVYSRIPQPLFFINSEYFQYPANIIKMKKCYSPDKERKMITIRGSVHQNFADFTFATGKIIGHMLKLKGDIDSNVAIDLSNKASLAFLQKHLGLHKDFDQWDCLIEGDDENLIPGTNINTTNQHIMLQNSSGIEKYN
Large screens that a line does not name were inactive. Rows were chosen to be rich in hits. Some 3.6% of all compounds tested hit in one or more screens of this group.

CC(C)N1CC(O)=C(c2nc3ccccc3c(=O)[nH]2)C1=N	VIM-2 inhibitor 10
COc1cc(N/C=C(\C(C)=O)c2ccccc2)cc(OC)c1	pPAFAH inh 30.9
Cc1c(C)n(-c2ccc(Cl)cc2)c2ncnc(N)c12	none
[O-]c1n[n+](-c2ccc(Cl)cc2Cl)cc2ccccc12	none
O=C(COc1ccc2c3c(c(=O)oc2c1)CCC3)N1CCN(c2ccc(F)cc2)CC1	VIM-2 inhibitor 9.1
Cc1ccc(OCC(=O)N2CCOCC2)cc1C	none
CCCN(CC(=O)Nc1ccc(F)c(F)c1F)C(=O)Cc1ccc(OC)c(S(=O)(=O)N2CCOCC2)c1	none (no result: VIM-2 inhibitor, IMP-1 inhibitor, pPAFAH inh)
CN1CCN(c2sc(S(C)(=O)=O)nc2S(=O)(=O)c2ccc(Cl)cc2)CC1	none
C=C(C(=O)O)C(CCCCCC)C(=O)O (configuration not stated)	IMP-1 inhibitor 14
Nc1nnc(SCC(=O)c2ccccc2)s1	none
O=C(CCN1C(=O)C2C3CCC(C3)C2C1=O)Nc1cccc(Cl)c1 (configuration not stated)	IMP-1 inhibitor 5.9
Cc1noc(NS(=O)(=O)c2ccc(NC(=O)CCC3CCCCC3)cc2)c1C	PAFAH1B2 inh 28, pPAFAH inh 32
O=C1C2CCCCN2C(=O)N1CCCCN1CCN(c2cccc(Cl)c2)CC1 (configuration not stated)	pPAFAH inh 24.7
O=C(COc1cc(O)c2c(=O)cc(-c3ccccc3)oc2c1)c1ccccc1	none
CN(C)CCCN(C(=O)c1ccc([N+](=O)[O-])o1)c1nc2cc3c(cc2s1)OCO3	none
O=[N+]([O-])c1cc(-c2csc(NCCc3nc4cc(Cl)c(Cl)cc4n3CCCO)n2)ccc1Cl	pPAFAH inh 31 (no result: VIM-2 inhibitor, IMP-1 inhibitor)
C/C(=N/NC(=O)c1ccoc1C)C12CC3CC(CC(C3)C1)C2	none
Cc1[nH]n(-c2ncc(-c3ccccc3)s2)c(=O)c1C(c1ccc(Br)cc1)C(C#N)C#N (configuration not stated)	pPAFAH inh 27
Cc1ccc(SCC(=O)OCC(=O)N(C)CC(=O)Nc2ccccc2Cl)cc1C	pPAFAH inh 34
O=C(O)CN1C(=O)c2cccc(Oc3ccc(Cl)cc3)c2C1=O	IMP-1 inhibitor 11.8
COc1ccc(NC(=O)CSc2nnc(-c3cccnc3)o2)c(OC)c1	none (no result: VIM-2 inhibitor, IMP-1 inhibitor)
O=C(N/N=C/c1ccc(OC(=O)c2cccc(F)c2)cc1)c1cccnc1	IMP-1 inhibitor 4.6
CN(C(=O)COC(=O)c1cc(NS(=O)(=O)c2cc([N+](=O)[O-])ccc2Cl)ccc1O)C1CCCCC1	PAFAH1B2 inh 26.3
CCc1ccccc1NC(=O)CCS(=O)(=O)c1ccc(Br)cc1	IMP-1 inhibitor 34.2
COc1ccc(C(=O)OCC(=O)Nc2ncc([N+](=O)[O-])s2)cc1OC	PAFAH2 FP inh 40, PAFAH1B3 inh 30 (no result: VIM-2 inhibitor, IMP-1 inhibitor)
CC(NC(=O)COC(=O)C1CCC1)c1ccccc1 (configuration not stated)	none (no result: VIM-2 inhibitor, IMP-1 inhibitor)
Cc1ccc(NC(=O)CN(C)C(=O)c2ccc3[nH]c4c(c3c2)CC(C)CC4)cc1 (configuration not stated)	PAFAH1B2 inh 47.9 (no result: VIM-2 inhibitor, IMP-1 inhibitor)
C[N+](C)(C)c1ccc(/C=N/Nc2nc(Cl)c(C#N)c(Cl)c2Cl)cc1	VIM-2 inhibitor 10
CCC(Sc1nc(-c2cccc(OC)c2)c(C#N)c(=O)[nH]1)C(=O)Nc1nnc(C(C)C)s1 (configuration not stated)	PAFAH1B2 inh 35
Cc1ccc(NC(=O)c2cc(S(=O)(=O)N3CCCCC3)ccc2N2CCOCC2)cc1S(=O)(=O)N(C)C	PAFAH1B2 inh 27, PAFAH1B3 inh 26 (no result: VIM-2 inhibitor, IMP-1 inhibitor, pPAFAH inh)
O=C(N/N=C/c1cccnc1)c1cccc(F)c1	none
O=C(O)c1ccc(NS(=O)(=O)c2cccc(S(=O)(=O)c3ccc(Cl)c(Cl)c3)c2)cc1	PAFAH2 FP inh 73
CCCCNC(=O)c1c(O)c2cccc3c2n(c1=O)CCC3	none
O=C1NC(=O)/C(=C/c2ccccc2Oc2ccc(Cl)cc2)S1	PAFAH1B2 inh 28
CC(=O)Nc1ccc(S(=O)(=O)NCCC(=O)OCC(=O)NCc2ccccc2)cc1	none (no result: VIM-2 inhibitor, IMP-1 inhibitor)
CC(NC(=O)c1cc(S(=O)(=O)N2CCOCC2)ccc1N1CCCC1)c1ccc(Cl)c(Cl)c1 (configuration not stated)	pPAFAH inh 28 (no result: VIM-2 inhibitor, IMP-1 inhibitor)
COc1ccccc1OCC(=O)Nc1cc(C(F)(F)F)ccc1-n1cncn1	none (no result: VIM-2 inhibitor, IMP-1 inhibitor)
COc1ccc(S(=O)(=O)Nc2ccc3c(c2)C(=O)N([C@H](C)CO)C[C@H](C)[C@@H](CN(C)S(=O)(=O)c2ccccc2)O3)cc1	PAFAH1B2 inh 40.4 (no result: VIM-2 inhibitor, IMP-1 inhibitor)
CN1Cc2c(N3CCOCC3)nc3sc(C(=O)c4ccc(Br)cc4)c(N)c3c2CC1(C)C	pPAFAH inh 30 (no result: PAFAH2 FP inh, PAFAH1B2 inh, PAFAH1B3 inh)
CCCS(=O)(=O)N1CCCC(C(=O)NCCCN2CCN(c3ccc(F)cc3)CC2)C1 (configuration not stated)	IMP-1 inhibitor 5.4
CCCCC/C=C/C1=CC(=O)C[C@H](c2ccc(OC)cc2)C1	none (no result: VIM-2 inhibitor, IMP-1 inhibitor)
Cc1cc(C)cc(N2CC(O)=C(c3nc4ccccc4c(=O)[nH]3)C2=N)c1	none
Oc1c(Cl)cc(Cl)cc1/C=N/c1nc(-c2ccc(Cl)cc2)cs1	PAFAH1B2 inh 48.4
COc1cc(S(=O)(=O)Nc2cccc(C)c2)ccc1NC(=O)c1cccnc1	pPAFAH inh 30
Cc1cc(S(=O)(=O)N2CCOCC2)ccc1OCC(=O)Nc1ccc(Br)cc1F	none
COc1cc(C(=O)OCc2cccc(S(=O)(=O)N3CCOCC3)c2)ccc1OCC(C)C	none (no result: VIM-2 inhibitor, IMP-1 inhibitor)
CN(C)c1ccc(/C=N/Nc2ccc(-n3ccnc3)nn2)cc1	VIM-2 inhibitor 8.2
CC(C)Oc1cccc(C(=O)C2CCCN(Cc3ccc4nonc4c3)C2)c1 (configuration not stated)	pPAFAH inh 32
CCn1cc(C(=O)NCCCN2CCCC(C)C2)c(=O)c2cc(S(=O)(=O)N(C)C3CCCCC3)ccc21 (configuration not stated)	none
CN1CCN(S(=O)(=O)c2cccc(C(=O)Nc3cc(C(N)=O)cc(C(N)=O)c3)c2)CC1	PAFAH1B2 inh 25.1
CCCCCCCCCCCC1N=C(N)NC(CCCO)=C1C(=O)OC (configuration not stated)	none (no result: VIM-2 inhibitor, IMP-1 inhibitor, pPAFAH inh)
COc1ccc(N2C(=NC(=O)C3CC3)SC3CS(=O)(=O)CC32)cc1Cl (configuration not stated)	none
O=C(NCCCN1CCCC1=O)c1cc(NS(=O)(=O)c2ccc(F)cc2)cc(NS(=O)(=O)c2ccc(F)cc2)c1	pPAFAH inh 33.6
N/C(=N\OC(=O)c1ccccc1Br)c1cccc([N+](=O)[O-])c1	none
COc1ccccc1NC(=O)NCc1ccc(C)n1C	VIM-2 inhibitor 10.6
CCN(CCCNC(=O)C1CCC(=O)N1Cc1ccccc1Cl)c1cccc(C)c1 (configuration not stated)	none
CN(C)C(=O)N1CCC(C(=O)N2CCCC(C(=O)c3ccc(C(C)(C)C)cc3)C2)CC1 (configuration not stated)	pPAFAH inh 26
CN(C)S(=O)(=O)c1cccc(NC(=O)COC(=O)CCC(=O)c2cccs2)c1	none
COc1ccc(S(=O)(=O)Nc2ccc3c(c2)CC(=O)N([C@@H](C)CO)C[C@@H](C)[C@@H](CN(C)Cc2ccccc2)O3)cc1	PAFAH1B2 inh 37.6 (no result: VIM-2 inhibitor, IMP-1 inhibitor)
